From ChEMBL document CHEMBL1629578, “Structure-activity relationships of antimicrobial and lipoteichoic acid-sequestering properties in polyamine sulfonamides” (Antimicrob Agents Chemother, 2009) come the findings set out here.

In series [1] the test system is HEK293. The experiment in a line: Sequestration activity Saccharomyces cerevisiae lipoteichoic acid assessed as inhibition of TLR2-mediated NF-kappaB translocation in HEK293 cells stably transfected TLR2/MD2/CD14/alkaline phosphatase by reporter gene assay. To be noted: Staphylococcus aureus, in the assay text read “Staphylococcus aureus” for “Saccharomyces cerevisiae”. The class given is cell-based. In a few lines:
(§1)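 HEK-Blue-2 reporter cells (TLR2, MD2, CD14, NF-κB/AP-1-driven secreted alkaline phosphatase) were grown to confluence, then stimulated with LTA purified from S. aureus (n-butanol extraction, delipidated, enzymatically deproteinated) plus graded compound concentrations. sAP was read with a chromogen at 620 nm. Dilutions were run in quadruplicate and experiments repeated three times.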

Series [2] has as its system HEK293. In words: Neutralizing activity lipopolysaccharide assessed as inhibition of TLR4-mediated NF-kappaB translocation in HEK293 cells stably transfected TLR4/MD2/CD14/alkaline phosphatase by reporter gene assay. The class given is cell-based. An outline of the steps:
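HEK-Blue-4 cells (TLR4, MD2, CD14, NF-κB/AP-1-inducible secreted alkaline phosphatase) were grown to confluence and stimulated with E. coli O111:B4 LPS plus graded compound concentrations. Alkaline phosphatase was read with a chromogen at 620 nm. Each dilution was run in quadruplicate and experiments repeated three times.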

The subject of series [3] is HEK293. The experiment in a line: Sequestering activity against lipoteichoic acid assessed as inhibition of TLR2-mediated NF-kappaB induction in HEK293 cells stably transfected TLR2/MD2/CD14/alkaline phosphatase by reporter gene assay.
Series [4] has as its system HEK293. In words: (§2) Sequestering activity against saccharomyces cerevisiae lipoteichoic acid assessed as inhibition of TLR2-mediated NF-kappaB induction in HEK293 cells stably transfected TLR2/MD2/CD14/alkaline phosphatase by reporter gene assay. The class given is cell-based. To be noted: Staphylococcus aureus, in the assay text read “Staphylococcus aureus” for “Saccharomyces cerevisiae”. In a few lines: as §1

Series [5] is described as follows: Aqueous solubility of the compound. It counts as physicochemical. As to conditions: buffer.
For series [6], the system named is HEK293. In words: Neutralizing activity against saccharomyces cerevisiae lipoteichoic acid assessed as inhibition of TLR2-mediated NF-kappaB induction in HEK293 cells stably transfected TLR2/MD2/CD14/alkaline phosphatase by reporter gene assay. The class given is cell-based. As to conditions: Staphylococcus aureus, in the assay text read “Staphylococcus aureus” for “Saccharomyces cerevisiae”. In a few lines:
as §1

The nature of series [7]: as §2. It counts as cell-based. To be noted: Staphylococcus aureus, in the assay text read “Staphylococcus aureus” for “saccharomyces cerevisiae”. In a few lines:
as §1

Another series relates to Staphylococcus aureus. In words: Antimicrobial activity against Staphylococcus aureus ATCC 13709 at 37 degC by broth microdilution method. The class given is functional, organism-based. In a few lines:
(§3)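 Broth microdilution in non-cation-supplemented Mueller-Hinton broth. Mid-log cultures were adjusted to OD600 0.5, diluted 10-fold and added to equal volumes of 2-fold serially diluted compound. Plates were incubated overnight at 37°C and read at 600 nm. MIC was the lowest concentration giving complete growth inhibition. Triplicate points from a representative experiment.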

The subject of the next series is Escherichia coli. In words: Antimicrobial activity against Escherichia coli ATCC 9637 at 37 degC by broth microdilution method. The class given is functional, organism-based. In a few lines:
as §3

The source made the active and inactive calls. The calls are words filed in the database; no cut-off is given here.

Consider `CCCCCCCCCCCCCCCCCCS(=O)(=O)NCCCNCCCCNCCCN`, for which the inhibition entry in the series on HEK293 [1], in the series on HEK293 [2] and with HEK293 [3] was “Active” throughout.

Turning to POLYMYXIN B, the result in the series on HEK293 [4] was Active.

Take `CCCCCCCCCCS(=O)(=O)NCCCNCCCNCCCCNCCCN`: the inhibition entry in the series with HEK293 [1], with HEK293 [2] and in the series on HEK293 [3] was “Active” throughout.

Regarding `CCCCCCCCCCCCS(=O)(=O)NCCCNCCCNCCCCCCNCCCNCCCNS(=O)(=O)CCCCCCCCCCCC.Cl`, in series [5], the solubility entry is on record as “Insoluble”. In the series with HEK293 [6], the inhibition result was “inactive”. Also, in series [7], the EC50 was 60 µM. For the same molecule, the outcome in the series on Staphylococcus aureus was Active.

`CCCCCCCCCCCCCCCCCCS(=O)(=O)NCCCNCCCNCCCCCCNCCCNCCCNS(=O)(=O)CCCCCCCCCCCCCCCCCC.Cl`: in series [5], the solubility result is given as “Insoluble”. The inhibition result in the series on HEK293 [6] is “inactive”. Also, in [7], the EC50 is 60 µM. The result with Staphylococcus aureus was Active.

As to `CCCCCCCCCCCCS(=O)(=O)NCCCNCCCCNCCCN`, the inhibition result with HEK293 [1], in the series on HEK293 [2] and in the series on HEK293 [3] was “Active” each time.

In the case of `CCCCCCCCCCS(=O)(=O)NCCCNCCCNCCCCCCNCCCNCCCNS(=O)(=O)CCCCCCCCCC.Cl`, the outcome with Escherichia coli was inactive. Besides, the solubility result in series [5] was “Insoluble”. In the series with HEK293 [6], the inhibition entry is “inactive”. In addition, the EC50 in series [7] came out at 60 µM. Also, the outcome in the series on Staphylococcus aureus was Active.

As for `CCCCCCCCCCCCCCCCS(=O)(=O)NCCCNCCCNCCCCNCCCN`, the inhibition result with HEK293 [1], in the series on HEK293 [2] and in the series on HEK293 [3] was “Active” throughout. Also, the result in the series on Escherichia coli was Active. For the same molecule, the EC50 in [7] came to 1 µM.

Consider `CCCCCCCCS(=O)(=O)NCCCNCCCNCCCCCCNCCCNCCCNS(=O)(=O)CCCCCCCC.Cl`, for which the result in the series with Escherichia coli was inactive. Moreover, in series [5], the solubility entry was “Insoluble”. The inhibition entry in the series on HEK293 [6] was “inactive”. For the same molecule, the EC50 in series [7] amounted to 60 µM. The result in the series with Staphylococcus aureus was Active.

Turning to `CCCCCCCCCCCCCCCCS(=O)(=O)NCCCNCCCCNCCCN`, the inhibition entry in the series with HEK293 [1], in the series on HEK293 [2] and with HEK293 [3] was “Active” throughout. The EC50 in series [7] stood at 1 µM.

For the molecule `CCCCCCCCCCCCCCCCS(=O)(=O)NCCCNCCCNCCCCCCNCCCNCCCNS(=O)(=O)CCCCCCCCCCCCCCCC.Cl`, the solubility result in [5] is “Insoluble”. Also, the inhibition result in the series on HEK293 [6] was “inactive”. Besides, the EC50 in series [7] amounted to 60 µM. The outcome in the series with Staphylococcus aureus was Active.

For `CCCCCCCCCCCCCCCCCCS(=O)(=O)NCCCNCCCNCCCCNCCCN`, the inhibition result with HEK293 [1], with HEK293 [2] and in the series on HEK293 [3] was “Active” throughout.

Turning to `CCCCCCCCS(=O)(=O)NCCCNCCCNCCCCNCCCN`, the inhibition result in the series with HEK293 [1], in the series on HEK293 [2] and in the series on HEK293 [3] was “Active” each time.

For `CCCCCCCCCCCCS(=O)(=O)NCCCNCCCNCCCCNCCCN`, the inhibition entry in the series with HEK293 [1], in the series on HEK293 [2] and in the series with HEK293 [3] was “Active” in each case. Moreover, the result in the series with Escherichia coli was Active.

With `CCCCCCCCCCS(=O)(=O)NCCCNCCCCNCCCN`, the inhibition result with HEK293 [1], in the series on HEK293 [2] and in the series with HEK293 [3] was “Active” in each case.

In the case of `CCCCCCCCS(=O)(=O)NCCCNCCCCNCCCN`, the inhibition result with HEK293 [1], in the series with HEK293 [2] and with HEK293 [3] was “Active” throughout.
